Drawing on ChEMBL document CHEMBL3393023, “Benzimidazole-containing HCV NS5A inhibitors: effect of 4-substituted pyrrolidines in balancing genotype 1a and 1b potency” (Bioorg Med Chem Lett, 2015), this text covers CC50 and EC50 for 25 molecules.

Data set [1] can be described thus: Cytotoxicity against human Huh7ET cells by [3H]-thymidine incorporation assay. The format is cell-based. The note with it: Huh7ET cells (Huh-7). Summed up: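 Huh-7 ET cells were exposed to 12 test-compound concentrations, each in duplicate. Viability was read by [3H]-thymidine incorporation and CC50 was derived from the curve. A run was accepted only when the positive-control CC50 fell within 40% of its mean value.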

The test system of data set [2] is Hepatitis C virus. The data set is described as follows: Antiviral activity against Hepatitis C virus genotype 1a infected in W11.8 cells assessed as decrease in NS5A expression in replicon cell after 4 days by luminescence based ELISA. The format is functional, Hepacivirus hominis. To be noted: subtype 1a, W11.8, 96 h.
Data set [3] has as its system Hepatitis C virus. The data set is described as follows: Antiviral activity against Hepatitis C virus genotype 1b infected in human Huh-5.2 cells assessed as decrease in HCV replicon RNA replication after 4 days by luciferase assay. The class given is functional, cell-based, Hepacivirus hominis. To be noted: Huh-5-2, 96 h.

In data set [1], `COC(=O)N[C@H](C(=O)N1CCC[C@H]1c1nc2ccc(-c3ccc(-c4ccc5nc([C@@H]6CCCN6C(=O)[C@@H](NC(=O)OC)C(C)C)[nH]c5c4)s3)cc2[nH]1)C(C)C` showed a 50% cytotoxic concentration (CC50) of 6000 nM. Further, the concentration giving a half-maximal response (EC50) was found to be 0.94 nM in data set [2] and 0.01 nM in data set [3].
In data set [1], `COC(=O)N[C@H](C(=O)N1CCC[C@H]1c1nc2ccc(-c3ccc(-c4ccc5nc([C@@H]6CCCN6C(=O)[C@@H](NC(=O)OC)C(C)C)[nH]c5c4)cc3)cc2[nH]1)C(C)C` registered a CC50 of 6000 nM. For the same molecule, the EC50 is 0.55 nM in data set [2] and 0.012 nM in data set [3].
Turning to `COC(=O)N[C@H](C(=O)N1CCC[C@H]1c1ncc(-c2ccc(-c3ccc(-c4ccc5nc([C@@H]6CCCN6C(=O)[C@@H](NC(=O)OC)C(C)C)[nH]c5c4)cc3)cc2)[nH]1)C(C)C`, the concentration giving a half-maximal response (EC50) came to 0.139 nM in data set [2] and 0.013 nM in data set [3].
In data set [1], `COC(=O)N[C@H](C(=O)N1CCC[C@H]1c1nc2ccc(-c3ccc4nc([C@@H]5CCCN5C(=O)[C@@H](NC(=O)OC)C(C)C)[nH]c4c3)cc2[nH]1)C(C)C` displayed a half-maximal cytotoxic concentration (CC50) greater than 20000 nM. Moreover, the values for the EC50 in data set [2] and in data set [3] were greater than 2000 nM and 26 nM, respectively.
In data set [1], `COC(=O)N[C@H](C(=O)N1CCC[C@H]1c1nc2ccc(C#Cc3ccc4nc([C@@H]5CCCN5C(=O)[C@@H](NC(=O)OC)C(C)C)[nH]c4c3)cc2[nH]1)C(C)C` registered a CC50 greater than 20000 nM. Further, the EC50 in data set [2] worked out at 28 nM; in data set [3] it was 0.022 nM.
For `COC(=O)N[C@H](C(=O)N1CCC[C@H]1c1nc2ccc(C#CC#Cc3ccc4nc([C@@H]5CCCN5C(=O)[C@@H](NC(=O)OC)C(C)C)[nH]c4c3)cc2[nH]1)C(C)C` the same measures were 13000 nM, 18 nM and 0.024 nM.
In the same order, the values of `COC(=O)N[C@H](C(=O)N1CCC[C@H]1c1nc2cc(CCc3ccc4[nH]c([C@@H]5CCCN5C(=O)[C@@H](NC(=O)OC)C(C)C)nc4c3)ccc2[nH]1)C(C)C` are greater than 20000 nM, 688 nM and 0.076 nM.
On to `COC(=O)N[C@H](C(=O)N1CCC[C@H]1c1nc2cc(-c3cccc(-c4ccc5[nH]c([C@@H]6CCCN6C(=O)[C@@H](NC(=O)OC)C(C)C)nc5c4)c3)ccc2[nH]1)C(C)C`, for which the CC50 in data set [1] stood at 6000 nM. In addition, the half-maximal effective concentration (EC50) in data set [2] stood at 378 nM; in data set [3], 20 nM.
For `COC(=O)N[C@H](C(=O)N1CCC[C@H]1c1nc2cc(-c3ccc(-c4ccc5[nH]c([C@@H]6CCCN6C(=O)[C@@H](NC(=O)OC)C(C)C)nc5c4)c(C)c3)ccc2[nH]1)C(C)C` the same measures were 3000 nM, 0.84 nM and 0.006 nM.
In the same order, the values of `COC(=O)N[C@H](C(=O)N1CCC[C@H]1c1nc2cc(-c3ccc(-c4ccc5nc([C@@H]6CCCN6C(=O)[C@@H](NC(=O)OC)C(C)C)[nH]c5c4)cc3OC)ccc2[nH]1)C(C)C` are 6000 nM, 0.36 nM and 0.013 nM.
In the same order, the values of `COC(=O)N[C@H](C(=O)N1CCC[C@H]1c1nc2cc(-c3ccc(-c4ccc5[nH]c([C@@H]6CCCN6C(=O)[C@@H](NC(=O)OC)C(C)C)nc5c4)c(F)c3)ccc2[nH]1)C(C)C` are 6000 nM, 0.84 nM and 0.012 nM.
The molecule `COC(=O)N[C@H](C(=O)N1CCC[C@H]1c1nc2cc(-c3cc(C)c(-c4ccc5[nH]c([C@@H]6CCCN6C(=O)[C@@H](NC(=O)OC)C(C)C)nc5c4)cc3C)ccc2[nH]1)C(C)C` showed a 50% cytotoxic concentration (CC50) in data set [1] of 5000 nM. Moreover, the EC50 in data set [2] is 0.9 nM; in data set [3] it was 0.006 nM.
In the same order, the values of `COC(=O)N[C@H](C(=O)N1CCC[C@H]1c1nc2cc(-c3ccc(-c4ccc5[nH]c([C@@H]6CCCN6C(=O)[C@@H](NC(=O)OC)C(C)C)nc5c4)c(C)c3C)ccc2[nH]1)C(C)C` are 7000 nM, 2.9 nM and 0.01 nM.
For `COC(=O)N[C@H](C(=O)N1C[C@@H](F)C[C@H]1c1nc2cc(-c3ccc(-c4ccc5[nH]c([C@@H]6C[C@H](F)CN6C(=O)[C@@H](NC(=O)OC)C(C)C)nc5c4)cc3)ccc2[nH]1)C(C)C` the same measures were 11000 nM, 4.9 nM and 0.082 nM.
On to `COC(=O)N[C@H](C(=O)N1C[C@H](F)C[C@H]1c1nc2cc(-c3ccc(-c4ccc5[nH]c([C@@H]6C[C@@H](F)CN6C(=O)[C@@H](NC(=O)OC)C(C)C)nc5c4)cc3)ccc2[nH]1)C(C)C`, for which it took 14000 nM to reach half-maximal cytotoxicity in data set [1] (CC50). Also, the 50% effective concentration (EC50) in data set [2] was found to be 1.1 nM; in data set [3], 0.018 nM.
For `COC(=O)N[C@H](C(=O)N1CC(F)(F)C[C@H]1c1nc2cc(-c3ccc(-c4ccc5[nH]c([C@@H]6CC(F)(F)CN6C(=O)[C@@H](NC(=O)OC)C(C)C)nc5c4)cc3)ccc2[nH]1)C(C)C` the same measures were 13000 nM, 0.5 nM and 0.004 nM.
In turn, `COC(=O)N[C@H](C(=O)N1C[C@H](O)C[C@H]1c1nc2cc(-c3ccc(-c4ccc5[nH]c([C@@H]6C[C@@H](O)CN6C(=O)[C@@H](NC(=O)OC)C(C)C)nc5c4)cc3)ccc2[nH]1)C(C)C` registered a CC50 in data set [1] greater than 20000 nM. Besides, the concentration for a half-maximal effect (EC50) in data set [2] was 15 nM; in data set [3], 0.1 nM.
In data set [1], `COC(=O)N[C@H](C(=O)N1C[C@H](OC)C[C@H]1c1nc2cc(-c3ccc(-c4ccc5[nH]c([C@@H]6C[C@@H](OC)CN6C(=O)[C@@H](NC(=O)OC)C(C)C)nc5c4)cc3)ccc2[nH]1)C(C)C` returned a cytotoxic concentration (CC50) of 6000 nM. In addition, the results for the EC50 in data set [2] and in data set [3] were 1.22 nM and 0.034 nM, respectively.
For `COC(=O)N[C@H](C(=O)N1C[C@@H](OC)C[C@H]1c1nc2cc(-c3ccc(-c4ccc5[nH]c([C@@H]6C[C@H](OC)CN6C(=O)[C@@H](NC(=O)OC)C(C)C)nc5c4)cc3)ccc2[nH]1)C(C)C` the same measures were greater than 20000 nM, 0.053 nM and 0.031 nM.
`COC(=O)N[C@H](C(=O)N1C[C@H](C)C[C@H]1c1nc2cc(-c3ccc(-c4ccc5[nH]c([C@@H]6C[C@@H](C)CN6C(=O)[C@@H](NC(=O)OC)C(C)C)nc5c4)cc3)ccc2[nH]1)C(C)C` gave a CC50 in data set [1] of 14000 nM. Moreover, the EC50 in data set [2] was found to be 0.028 nM; in data set [3] it was 0.007 nM.
`COC(=O)N[C@H](C(=O)N1C[C@@H](C)C[C@H]1c1nc2cc(-c3ccc(-c4ccc5[nH]c([C@@H]6C[C@H](C)CN6C(=O)[C@@H](NC(=O)OC)C(C)C)nc5c4)cc3)ccc2[nH]1)C(C)C`: the 50% cytotoxic concentration (CC50) in data set [1] was greater than 20000 nM. The EC50 turned out to be 0.026 nM in data set [2] and 0.037 nM in data set [3].
For `COC(=O)N[C@H](C(=O)N1C[C@@H](C(F)(F)F)C[C@H]1c1nc2cc(-c3ccc(-c4ccc5[nH]c([C@@H]6C[C@H](C(F)(F)F)CN6C(=O)[C@@H](NC(=O)OC)C(C)C)nc5c4)cc3)ccc2[nH]1)C(C)C` the same measures were 13000 nM, 0.03 nM and 0.005 nM.
In data set [1], `CC[C@H]1C[C@@H](c2nc3cc(-c4ccc(-c5ccc6[nH]c([C@@H]7C[C@H](CC)CN7C(=O)[C@@H](NC(=O)OC)C(C)C)nc6c5)cc4)ccc3[nH]2)N(C(=O)[C@@H](NC(=O)OC)C(C)C)C1` yielded a half-maximal cytotoxic concentration (CC50) greater than 20000 nM. Besides, the EC50 in data set [2] came out at 0.085 nM; in data set [3], 0.019 nM.
In data set [1], `COC(=O)N[C@H](C(=O)N1CC(C)(C)C[C@H]1c1nc2cc(-c3ccc(-c4ccc5[nH]c([C@@H]6CC(C)(C)CN6C(=O)[C@@H](NC(=O)OC)C(C)C)nc5c4)cc3)ccc2[nH]1)C(C)C` registered a cytotoxic concentration (CC50) greater than 20000 nM. Also, the EC50 in data set [2] was 0.03 nM; in data set [3] it was 0.011 nM.
In the case of `COC(=O)N[C@H](C(=O)N1C[C@@H](C)C[C@H]1c1nc2cc(C#CC#Cc3ccc4[nH]c([C@@H]5C[C@H](C)CN5C(=O)[C@@H](NC(=O)OC)C(C)C)nc4c3)ccc2[nH]1)C(C)C`, the values for the EC50 in data set [2] and in data set [3] were 0.018 nM and 0.024 nM, respectively.
